ChEMBL document CHEMBL1914423, “New imidazo[2,1-b]thiazole derivatives: synthesis, in vitro anticancer evaluation, and in silico studies” (Eur J Med Chem, 2011)
pIC50: −log10 of the molar value.

Columns and labels:
[1] = tested on: SR; assay: Anticancer activity against human SR cells assessed as cell growth at 10^-5 M after 48 hrs by SRB assay; format: functional; details: read-out: Activity
Outline: (§1)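 NCI-60 single-dose screen: cells in RPMI 1640 with 5% FBS and 2 mM L-glutamine, plated at 5000–40,000 cells/well by doubling time, and preincubated 24 h at 37 °C. Compound given at one concentration from DMSO stock. Cells TCA-fixed and SRB-stained, absorbance at 515 nm. Percent growth relative to time-zero and untreated controls; inhibition % = 100 − growth %.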

[2] = tested on: SK-MEL-2; assay: Anticancer activity against human SK-MEL-2 cells assessed as cell growth at 10^-5 M after 48 hrs by SRB assay; format: functional; details: SK-MEL-2, 48 h, read-out: Activity
[3] = tested on: 786-0; assay: Anticancer activity against human 786-0 cells assessed as cell growth at 10^-5 M after 48 hrs by SRB assay; format: functional; details: 786-0, 48 h, read-out: Activity
Outline: (§2)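 NCI-60 single-dose screen at one concentration. Cells grown in RPMI 1640 with 5% FBS and 2 mM L-glutamine, plated at 5000–40,000 cells/well, and pre-incubated 24 h at 37 °C in 5% CO2 before DMSO-dissolved drug was added. Cells fixed with TCA, SRB-stained, absorbance read at 515 nm. Percent growth calculated against time-zero and untreated control plates.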

[4] = tested on: SK-MEL-5; assay: Anticancer activity against human SK-MEL-5 cells assessed as cell growth at 10^-5 M after 48 hrs by SRB assay; format: functional; details: SK-MEL-5, 48 h, read-out: Activity
[5] = tested on: MDA-MB-435; assay: Anticancer activity against human MDA-MB-435 cells assessed as cell growth at 10^-5 M after 48 hrs by SRB assay; format: functional; details: MDA-MB-435, 48 h, read-out: Activity
[6] = tested on: K562; assay: Anticancer activity against human K562 cells assessed as cell growth at 10^-5 M after 48 hrs by SRB assay; format: functional; details: K562, 48 h, read-out: Activity; outline: as §2
[7] = tested on: HCT-116; assay: Anticancer activity against human HCT116 cells assessed as cell growth at 10^-5 M after 48 hrs by SRB assay; format: functional; details: HCT-116, 48 h, read-out: Activity; outline: as §2
[8] = tested on: A549; assay: Anticancer activity against human A549 cells assessed as cell growth at 10^-5 M after 48 hrs by SRB assay; format: functional; details: A549, 48 h, read-out: Activity; outline: as §2
[9] = tested on: UACC-257; assay: Anticancer activity against human UACC257 cells assessed as cell growth at 10^-5 M after 48 hrs by SRB assay; format: functional; details: UACC-257, 48 h, read-out: Activity; outline: as §1
[10] = tested on: HOP-92; assay: Anticancer activity against human HOP92 cells assessed as cell growth at 10^-5 M after 48 hrs by SRB assay; format: functional; details: HOP-92, 48 h, read-out: Activity; outline: as §2
[11] = tested on: CCRF-CEM; assay: Anticancer activity against human CCRF-CEM cells assessed as cell growth at 10^-5 M after 48 hrs by SRB assay; format: functional; details: read-out: Activity; outline: as §2
[12] = tested on: EKVX; assay: Anticancer activity against human EKVX cells assessed as cell growth at 10^-5 M after 48 hrs by SRB assay; format: functional; details: read-out: Activity; outline: as §2
[13] = tested on: HOP-62; assay: Anticancer activity against human HOP62 cells assessed as cell growth at 10^-5 M after 48 hrs by SRB assay; format: functional; details: HOP-62, 48 h, read-out: Activity; outline: as §2
[14] = Antiproliferative activity against human A375P cells after 48 hrs by MTT assay; format: functional, cell-based
Outline: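 A375P cells in DMEM with 10% FBS at 37 °C, 5% CO2. Seeded at 5×10³ cells/well, held 24 h, then treated with 12-point 3-fold serial dilutions for 48 h. Viability by MTT reduction. IC50 values are means of triplicate experiments.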

[15] = tested on: PC-3; assay: Anticancer activity against human PC3 cells assessed as cell growth at 10^-5 M after 48 hrs by SRB assay; format: functional; details: PC-3, 48 h, read-out: Activity
[16] = tested on: HCC 2998; assay: Anticancer activity against human HCC2998 cells assessed as cell growth at 10^-5 M after 48 hrs by SRB assay; format: functional; details: HCC 2998, 48 h, read-out: Activity; outline: as §2
[17] = tested on: UO-31; assay: Anticancer activity against human UO31 cells assessed as cell growth at 10^-5 M after 48 hrs by SRB assay; format: functional; details: UO-31, 48 h, read-out: Activity; outline: as §1
[18] = tested on: OVCAR-4; assay: Anticancer activity against human OVCAR4 cells assessed as cell growth at 10^-5 M after 48 hrs by SRB assay; format: functional; details: OVCAR-4, 48 h, read-out: Activity
[19] = tested on: HCT-15; assay: Anticancer activity against human HCT15 cells assessed as cell growth at 10^-5 M after 48 hrs by SRB assay; format: functional; details: HCT-15, 48 h, read-out: Activity; outline: as §2
[20] = tested on: NCI-H522; assay: Anticancer activity against human NCI-H522 cells assessed as cell growth at 10^-5 M after 48 hrs by SRB assay; format: functional; details: NCI-H522, 48 h, read-out: Activity
[21] = tested on: HL-60(TB); assay: Anticancer activity against human HL-60(TB) cells assessed as cell growth at 10^-5 M after 48 hrs by SRB assay; format: functional; details: HL-60, 48 h, read-out: Activity
Outline: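 NCI-60 single-dose screen. Cells in RPMI 1640 with 5% FBS and 2 mM L-glutamine were plated at 5000–40,000 cells/well and preincubated 24 h at 37 °C before one compound concentration. Time-zero plates were TCA-fixed at drug addition. For suspension cells, settled cells were fixed with cold TCA, then SRB-stained and read at 515 nm. Percent growth was calculated from time-zero, control and treated absorbances.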

[22] = tested on: CAKI-1; assay: Anticancer activity against human Caki1 cells assessed as cell growth at 10^-5 M after 48 hrs by SRB assay; format: functional; details: CAKI-1, 48 h, read-out: Activity; outline: as §2
[23] = tested on: NCI-H226; assay: Anticancer activity against human NCI-H226 cells assessed as cell growth at 10^-5 M after 48 hrs by SRB assay; format: functional; details: NCI-H226, 48 h, read-out: Activity
[24] = tested on: LOX IMVI; assay: Anticancer activity against human LOXIMVI cells assessed as cell growth at 10^-5 M after 48 hrs by SRB assay; format: functional; details: read-out: Activity; outline: as §2
[25] = tested on: SW-620; assay: Anticancer activity against human SW620 cells assessed as cell growth at 10^-5 M after 48 hrs by SRB assay; format: functional; details: SW-620, 48 h, read-out: Activity; outline: as §1
[26] = tested on: SF-295; assay: Anticancer activity against human SF295 cells assessed as cell growth at 10^-5 M after 48 hrs by SRB assay; format: functional; details: SF-295, 48 h, read-out: Activity
[27] = tested on: IGROV-1; assay: Anticancer activity against human IGROV1 cells assessed as cell growth at 10^-5 M after 48 hrs by SRB assay; format: functional; details: IGROV-1, 48 h, read-out: Activity; outline: as §2

Structure (SMILES) | growth at 10 µM [1] [%] | growth at 10 µM [2] [%] | growth at 10 µM [3] [%] | growth at 10 µM [4] [%] | growth at 10 µM [5] [%] | growth at 10 µM [6] [%] | growth at 10 µM [7] [%] | growth at 10 µM [8] [%] | growth at 10 µM [9] [%] | growth at 10 µM [10] [%] | growth at 10 µM [11] [%] | growth at 10 µM [12] [%] | growth at 10 µM [13] [%] | pIC50 [14] | growth at 10 µM [15] [%] | growth at 10 µM [16] [%] | growth at 10 µM [17] [%] | growth at 10 µM [18] [%] | growth at 10 µM [19] [%] | growth at 10 µM [20] [%] | also measured
COc1cccc(-c2nc3sccn3c2-c2ccnc(NCCNC(=O)Nc3ccccc3)n2)c1 | 93.1 | 99.9 | 96.8 | 81.9 | 96.6 | 99.4 | 52.9 | 101 | 119 | 70.9 | 44.4 | 113 | 129 | < 5.00 | 84.2 | 113 | 76.1 | 106 | 87.8 | 82.7 | growth at 10 µM [21]: 122%; growth at 10 µM [22]: 117%; growth at 10 µM [23]: 109%; growth at 10 µM [24]: 102%; growth at 10 µM [25]: 77.3%; growth at 10 µM [26]: 110%; growth at 10 µM [27]: 97.9%
O=C(NCCNc1nccc(-c2c(-c3cccc(O)c3)nc3sccn23)n1)c1ccccc1 | 68 | 45.5 | 66.5 | 40.2 | 24 | 62.8 | 42.5 | 56.3 | 11.3 | 58.6 | 47.3 | 94.2 | 119 | 6.30 | 68.5 | 97.8 | 87.7 | 98 | 88.4 | 72.7 | growth at 10 µM [21]: 93.3%; growth at 10 µM [22]: 87.9%; growth at 10 µM [23]: 54.5%; growth at 10 µM [24]: 23.2%; growth at 10 µM [25]: 78.2%; growth at 10 µM [26]: 67.4%; growth at 10 µM [27]: 57.4%
COc1cccc(-c2nc3sccn3c2-c2ccnc(NCCNC(=O)c3ccccc3)n2)c1 | 79.8 | 73.3 | 78.4 | 55.3 | 55.2 | 67.5 | 81.8 | 75.3 | 69.7 | 77.8 | 52.5 | 106 | 111 | < 5.00 | 79.7 | 114 | 53.8 | 109 | 81.9 | 61.8 | growth at 10 µM [21]: 94.2%; growth at 10 µM [22]: 84.3%; growth at 10 µM [23]: 79.3%; growth at 10 µM [24]: 54.8%; growth at 10 µM [25]: 114%; growth at 10 µM [26]: 85.4%; growth at 10 µM [27]: 69.2%
COc1cccc(-c2nc3sccn3c2-c2ccnc(NCCNC(=O)c3cc(N4CCOCC4)cc(C(F)(F)F)c3)n2)c1 | 80.7 | 76.2 | 74.4 | 66.2 | 62.8 | 90.1 | 75.6 | 82.2 | 89.5 | 59.1 | 49.4 | 84.8 | 112 | < 5.00 | 66.3 | 98.7 | 60.2 | 107 | 88.5 | 69.5 | growth at 10 µM [21]: 113%; growth at 10 µM [22]: 83%; growth at 10 µM [23]: 104%; growth at 10 µM [24]: 79.2%; growth at 10 µM [25]: 109%; growth at 10 µM [26]: 83.7%; growth at 10 µM [27]: 67.5%
O=C(NCCNc1nccc(-c2c(-c3cccc(O)c3)nc3sccn23)n1)c1cc(C(F)(F)F)cc(C(F)(F)F)c1 | 98.2 | 101 | 101 | 81.6 | 59.2 | 96.2 | 102 | 92.5 | 66.5 | 77.1 | 84.7 | 103 | 118 | < 5.00 | 82.8 | 129 | 94.6 | 129 | 96.6 | 97.6 | growth at 10 µM [21]: 123%; growth at 10 µM [22]: 96.8%; growth at 10 µM [23]: 116%; growth at 10 µM [24]: 90.7%; growth at 10 µM [25]: 117%; growth at 10 µM [26]: 97.1%; growth at 10 µM [27]: 93%
O=C(NCCNc1nccc(-c2c(-c3cccc(O)c3)nc3sccn23)n1)Nc1ccccc1 | 90.1 | 97.5 | 100 | 69.3 | 31.1 | 70.6 | 67.5 | 90.7 | 46.2 | 90.2 | 46 | 118 | 150 | < 5.00 | 86.6 | 94.7 | 86.6 | 123 | 92.7 | 57 | growth at 10 µM [21]: 95.1%; growth at 10 µM [22]: 111%; growth at 10 µM [23]: 105%; growth at 10 µM [24]: 79.6%; growth at 10 µM [25]: 63.3%; growth at 10 µM [26]: 99.5%; growth at 10 µM [27]: 99.9%
O=C(NCCNc1nccc(-c2c(-c3cccc(O)c3)nc3sccn23)n1)c1cc(N2CCOCC2)cc(C(F)(F)F)c1 | 97.3 | 64.5 | 86.6 | 58.4 | 34.7 | 70.7 | 78.8 | 88.6 | 16.7 | 87.7 | 52.9 | 88.6 | 136 | 5.36 | 78.2 | 109 | 87.5 | 133 | 92 | 78.6 | growth at 10 µM [21]: 102%; growth at 10 µM [22]: 82.5%; growth at 10 µM [23]: 106%; growth at 10 µM [24]: 52.3%; growth at 10 µM [25]: 126%; growth at 10 µM [26]: 84.4%; growth at 10 µM [27]: 80.4%
